Results on two molecules are retold here after ChEMBL document CHEMBL5385869, “Novel 4-aminoquinolines: Synthesis, inhibition of the Mycobacterium tuberculosis enoyl-acyl carrier protein reductase, antitubercular activity, SAR, and preclinical evaluation” (Eur J Med Chem, 2023).

Data set [1] is described as follows: Chemical stability in PBS at pH 7.4 assessed as parent compound remaining at 1 to 10 uM measured after 24 hrs by HPLC-EM/MS analysis. The format is physicochemical. The conditions noted are these: dose 1-10 µM, read-out: Stability. The essentials:
(§1)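 Compounds at 1–10 μM incubated 24 h at 37 °C in three media: pH 1.2 (0.1 M HCl), pH 7.4 (PBS) and pH 9.1 (0.1 M NH4HCO3). Remaining parent compound quantified afterward.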

A short description of data set [2]: Cytotoxicity against African green monkey Vero cells assessed as reduction in cell viability incubated for 72 hrs by MTT assay. The data set is classed as toxicity, cell-based. As to conditions: chlorocebus sabaeus. The essentials:
(§2)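 Cells grown in DMEM with 10% FBS. HepG2 seeded at 4 × 10³ and Vero at 2 × 10³ cells/well, 24 h before dosing. Compounds at 1, 5 and 20 μM in 1% DMSO for 72 h at 37 °C, 5% CO2. MTT readout: 5 mg/mL reagent for 4 h, absorbance at 595 nm. Neutral red readout: 25 μg/mL dye for 3 h, then acid-ethanol desorb. Viability is expressed relative to 1% DMSO controls.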

In data set [3] the target is T1, Enoyl-[acyl-carrier-protein] reductase [NADH] (Mycobacterium tuberculosis) (UniProt P9WGR1).
T1 sequence (whole entry): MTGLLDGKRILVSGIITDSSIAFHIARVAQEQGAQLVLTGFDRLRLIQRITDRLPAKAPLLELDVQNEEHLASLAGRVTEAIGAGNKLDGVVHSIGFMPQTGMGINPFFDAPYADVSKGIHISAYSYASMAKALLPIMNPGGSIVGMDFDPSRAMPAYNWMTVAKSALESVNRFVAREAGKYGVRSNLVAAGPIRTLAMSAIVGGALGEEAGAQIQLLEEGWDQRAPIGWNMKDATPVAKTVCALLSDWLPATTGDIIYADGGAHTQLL
As to the kind of experiment: Time dependent inhibition of Mycobacterium tuberculosis InhA.

The test system of data set [4] is Acinetobacter baumannii. As to the kind of experiment: Antibacterial activity against multidrug-resistant Acinetobacter baumannii clinical isolates assessed as inhibition of bacterial growth at 20 uM by broth microdilution method. The data set is classed as functional, organism-based. The essentials:
(§3)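 Broth microdilution in triplicate against a small bacterial panel, with compounds tested at 20 μM for growth inhibition.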

Data set [5] relates to Staphylococcus aureus. In words: Antibacterial activity against Staphylococcus aureus ATCC 25923 assessed as inhibition of bacterial growth at 20 uM by broth microdilution method. The data set is classed as functional, organism-based. In outline:
as §3

The target of data set [6] is T2, Enoyl-[acyl-carrier-protein] reductase [NADH] (Mycobacterium tuberculosis, UniProt P9WGR1).
T2 sequence (P9WGR1 whole entry): T1 sequence (whole entry)
As to the kind of experiment: Competitive inhibition of Mycobacterium tuberculosis InhA using varying concentrations of DD-CoA as substrate assessed as inhibition constant for enzyme-inhibitor binary complex in presence of NADH by Lineweaver-Burk plot analysis. In outline:
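Steady-state kinetics with recombinant MtInhA in 100 mM Pipes pH 7.0 at 25 °C. NADH fixed at 60 μM, DD-CoA varied 15–135 μM, inhibitor at fixed-varied levels of 0.2–4 μM. Kis is fitted to the competitive inhibition equation.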

Data set [7] relates to Mycobacterium tuberculosis. In words: Potency index, ratio of isoniazid MIC to test compound MIC for antibacterial activity against pan-sensitive Mycobacterium tuberculosis H37Rv ATCC 27294 measured after 7 days by resazurin dye based assay. The conditions noted are these: time 7 day. The data set is classed as functional.
Data set [8] deals with T2, Enoyl-[acyl-carrier-protein] reductase [NADH]. In words: Inhibition of Mycobacterium tuberculosis InhA-catalysed chemical reaction in presence of NADH measured for 1 min by UV/Visible spectrophotometry. The essentials:
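Recombinant MtInhA reaction at 25 °C in 100 mM Pipes pH 7.0, started by adding 2.2 μM enzyme and followed for 1 min. Substrate is DD-CoA, made from 2-trans-dodecenoic acid and CoA.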

The nature of data set [9]: Genotoxicity in human HepG2 cells assessed as induction of DNA damage at 1 to 5 uM incubated for 24 hrs by alkaline comet assay. As to conditions: hepg2, 24 h, dose 1-5 µM. The data set is classed as toxicity, cell-based. In outline: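 Alkaline comet assay in HepG2 cells seeded at 8 × 10⁴ cells/well. Exposure to 1 or 5 μM for 24 h. Lysis 48 h, alkali unwinding (300 mM NaOH, pH >13) 20 min at 4 °C, electrophoresis 20 min at 25 V, silver staining.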

The nature of data set [10]: Chemical stability in 0.1 M NH4HCO3 solution at pH 9.1 assessed as reduction in parent compound at 1 to 10 uM measured after 24 hrs by HPLC-EM/MS analysis. As to conditions: dose 1-10 µM, read-out: Drug degradation. The data set is classed as physicochemical. In outline: as §1
Data set [11] addresses T1, Enoyl-[acyl-carrier-protein] reductase [NADH] (Mycobacterium tuberculosis). In words: Binding affinity to Mycobacterium tuberculosis InhA assessed as change in entropy at 250 uM in presence of NADH by fluorescence spectroscopy.
For data set [12], the target named is T2, Enoyl-[acyl-carrier-protein] reductase [NADH]. As to the kind of experiment: Noncompetitive inhibition of Mycobacterium tuberculosis InhA using DD-CoA as substrate assessed as inhibition constant for enzyme-inhibitor binary complex in presence of varying concentrations of NADH by double reciprocal plot analysis.
A short description of data set [13]: Solubility of compound in 0.1 M HCl solution at pH 1.2 at 1 mg incubated for 4 hrs under shaking conditions by liquid chromotography. The data set is classed as physicochemical. In outline: (§4)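 1 mg of compound was added to 1 mL of PBS pH 7.4 or 0.1 M HCl, in triplicate. Suspensions were vortexed 1 min, shaken 4 h at 25 °C, then centrifuged 13000 rpm for 15 min at 25 °C. Supernatant was quantified by reverse-phase UHPLC (UV 260–280 nm) against a single-point calibration of compound in DMSO.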

Data set [14] relates to Mycobacterium tuberculosis. In words: Antibacterial activity against pan-sensitive Mycobacterium tuberculosis H37Rv ATCC 27294 measured after 7 days by resazurin dye based assay. The data set is classed as functional. As to conditions: H37Rv ATCC 27294, 168 h, time 7 day. In outline: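 Resazurin reduction microplate assay (REMA) in Middlebrook 7H9 broth with 10% ADC and 5% DMSO. Compounds come from 2 mg/mL DMSO stocks and are 2-fold serially diluted, top concentration 0.08–40 μg/mL depending on solubility. MIC is the lowest concentration preventing the blue-to-pink colour change. Three independent experiments; the reported value is the modal or the highest value.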

Data set [15] in a line: Cytotoxicity against human HepG2 cells assessed as reduction in cell viability incubated for 72 hrs by neutral red uptake assay. The format is toxicity, cell-based. The essentials: as §2
Data set [16] is described as follows: Selectivity index, ratio of CC50 for African green monkey Vero cells by neutral red uptake assay to MIC for pan-sensitive Mycobacterium tuberculosis H37Rv ATCC 27294. As to conditions: read-out: Selectivity Index. The data set is classed as toxicity, cell-based.
Data set [17] in a line: Selectivity index, ratio of CC50 for human HepG2 cells by neutral red uptake assay to MIC for pan-sensitive Mycobacterium tuberculosis H37Rv ATCC 27294. The format is toxicity. As to conditions: read-out: Selectivity Index.
The nature of data set [18]: Solubility of compound in PBS at pH 7.4 at 1 mg incubated for 4 hrs under shaking conditions by liquid chromotography. The format is physicochemical. The essentials:
as §4

The test system of data set [19] is Mycobacterium tuberculosis. As to the kind of experiment: Antibacterial activity against Mycobacterium tuberculosis H37Rv ATCC 27294 infected in mouse RAW264.7 cells assessed as reduction in colony forming units at 5 uM measured after 5 days (reference value: 4.19 +/- 0.41). The format is functional. As to conditions: time 5 day.
Data set [20] in a line: Metabolic stability in rat liver microsomes assessed as half life at 2 uM measured upto 30 mins by HPLC/MS/MS analysis. The data set is classed as ADME, Microsome. In outline:
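Compounds at 2 μM incubated at 37 °C with 1 mg/mL rat liver microsomes containing NADPH. Parent compound consumption followed over time.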

Structures are written as SMILES. Converted amounts (≈) assume the structure as drawn. The source made the active and inactive calls. The calls are words filed in the database; no cut-off is given here.

In the case of `Cc1cc(Nc2ccc(N3CCCCC3)cc2)c2cc(Br)ccc2n1`, in data set [1], the remaining at 24 h, up to 10 µM is 100%. Further, the 50% cytotoxic concentration (CC50) at 72 h in data set [2] is greater than 20 µM; in data set [15], 18.3 µM. In addition, in data set [3], the TDI result is “inactive”. Further, the result in [4] and in data set [5] was inactive. Moreover, the Ki in [6] and in [12] was 140 nM throughout. In addition, the Ratio in [7] was roughly 5.8. Also, the IC50 in [8] came out at 230 nM. The Activity entry in data set [9] is reported as “Non-Toxic”; in data set [19] it was 2.74 log10CFU. In addition, the degraded at 24 h, up to 10 µM in data set [10] is roughly 50%. Also, the deltaS in data set [11] is -33.4 cal/mol/K. For the same molecule, the solubility (thermodynamic) at 4 h in data set [13] is greater than 2500 µM; in [18] it was 3.9 µM (≈ 1.55 µg/mL). Also, in data set [14], the minimal inhibitory concentration (MIC) is 0.4 µM (≈ 0.159 µg/mL). The selectivity ratio was found to be 30.5 in data set [16] and 45.7 in data set [17]. Also, in data set [20], the half-life at 2 µM amounted to 22 min.

For the molecule `Cc1cc(Nc2ccc(N3CCCCC3)cc2)c2cc(Cl)ccc2n1`, the remaining at 24 h, up to 10 µM in data set [1] came out at 100%. The cytotoxic concentration (CC50) at 72 h in data set [2] is 19.2 µM; in data set [15], 16.4 µM. For the same molecule, the TDI entry in [3] is “inactive”. Moreover, the result in data set [4] and in data set [5] was inactive. Also, the Ki in [6] turned out to be 1330 nM; in [12], 430 nM. Moreover, the Ratio in [7] is roughly 2.6. Also, the IC50 in [8] came out at 1100 nM. The Activity entry is on record as “Non-Toxic” in data set [9] and 2.39 log10CFU in [19]. For the same molecule, the degraded at 24 h, up to 10 µM in data set [10] was greater than 75%. Also, the deltaS in data set [11] is -49.8 cal/mol/K. The solubility (thermodynamic) at 4 h was greater than 2800 µM in data set [13] and 18.6 µM (≈ 6.54 µg/mL) in data set [18]. The MIC in data set [14] was found to be 0.9 µM (≈ 0.317 µg/mL). Further, the values for the selectivity ratio in data set [16] and in data set [17] were 13 and 18.2, respectively. For the same molecule, in data set [20], the half-life at 2 µM is 5.9 min.
